Active and inactive are the calls of the source. The calls are words filed in the database; no cut-off is given here.

The target of series [1] is T1, ORAI 1/2/3 (Homo sapiens, UniProt Q96D31+Q96SN7+Q9BRQ5). Briefly: Inhibition of ORAl1/2/3 in HEK293 cells assessed as inhibition of Ca2+ influx up to 500 uM after 10 mins by FLIPR assay in presence of thapsigargin. Type of series: cell-based. Summed up:
(§1)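 Untransfected HEK293 cells plated at 40,000 cells/well, used after 36 h and loaded 1 h at 37 °C with Calcium-5 dye in nominally Ca2+-free modified Krebs buffer (117 mM NaCl, 4.8 mM KCl, 1 mM MgCl2, 10 mM HEPES). After a 50 s baseline, compound is added together with 1 µM thapsigargin for 10 min. Ca2+ or Cd2+ is then added, and the rate of fluorescence rise is read by FLIPR Tetra (ex 470–495, em 515–575 nm). IC50 is the mean of six experiments.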

Series [2] addresses T2, Transient receptor potential cation channel subfamily V member 6 (Homo sapiens) (UniProt Q9H1D0).
T2 sequence (whole entry): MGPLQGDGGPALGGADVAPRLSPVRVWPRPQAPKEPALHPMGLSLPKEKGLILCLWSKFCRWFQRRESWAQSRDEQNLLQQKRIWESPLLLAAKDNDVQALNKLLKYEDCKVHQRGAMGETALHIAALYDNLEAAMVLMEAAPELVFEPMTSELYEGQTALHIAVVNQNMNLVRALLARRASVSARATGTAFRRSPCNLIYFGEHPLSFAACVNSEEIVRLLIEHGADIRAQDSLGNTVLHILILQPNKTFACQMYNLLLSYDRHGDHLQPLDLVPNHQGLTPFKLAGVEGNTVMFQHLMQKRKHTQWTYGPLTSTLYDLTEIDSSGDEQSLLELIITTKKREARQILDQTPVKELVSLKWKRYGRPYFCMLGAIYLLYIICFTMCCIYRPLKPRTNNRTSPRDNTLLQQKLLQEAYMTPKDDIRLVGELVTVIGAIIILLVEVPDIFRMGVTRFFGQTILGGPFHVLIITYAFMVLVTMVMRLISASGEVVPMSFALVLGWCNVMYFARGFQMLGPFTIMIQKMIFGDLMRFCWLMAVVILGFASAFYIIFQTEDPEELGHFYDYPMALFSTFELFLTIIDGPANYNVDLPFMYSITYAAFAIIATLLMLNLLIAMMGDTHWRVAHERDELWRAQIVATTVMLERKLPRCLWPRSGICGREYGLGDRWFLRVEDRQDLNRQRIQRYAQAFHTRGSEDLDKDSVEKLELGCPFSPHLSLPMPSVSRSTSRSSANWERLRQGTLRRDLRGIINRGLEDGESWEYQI
Briefly: Inhibition of human TRPV6 transfected in HEK293 cells assessed as inhibition of Ca2+ influx up to 500 uM after 5 mins by FLIPR assay. Type of series: cell-based. Put shortly: (§2)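 HEK293 clone stably expressing RFP-tagged hTRPV6, made by Lipofectamine transfection, G418 selection and picking of red-fluorescent single-cell colonies. Cells plated at 40,000/well and used after 36 h, then loaded 1 h at 37 °C with Calcium-5 in nominally Ca2+-free Krebs buffer. After a 50 s baseline, compound is given for 5 min. Then 2 mM CaCl2 or 50 µM CdCl2 is added, and the initial rate of fluorescence increase is read by FLIPR Tetra. IC50 is the average of six independent experiments.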

Series [3] addresses T2, Transient receptor potential cation channel subfamily V member 6 (Homo sapiens). The series is described as follows: Inhibition of human TRPV6 transfected in HEK293 cells assessed as inhibition of Cd2+ influx up to 500 uM after 5 mins by FLIPR assay. Type of series: cell-based. Put shortly: as §2
Series [4] addresses T1, ORAI 1/2/3. The series is described as follows: Inhibition of ORAl1/2/3 in HEK293 cells assessed as inhibition of Cd2+ influx up to 500 uM after 10 mins by FLIPR assay in presence of thapsigargin. In kind it is cell-based. Put shortly: as §1
For series [5], the target named is T3, Transient receptor potential cation channel subfamily V member 6 (Homo sapiens, UniProt Q9H1D0).
T3 sequence (Q9H1D0 whole entry): T2 sequence (whole entry)
The series is described as follows: Inhibition of human TRPV6 transfected in HEK293 cells assessed as inhibition of Cd2+ influx after 5 mins by FLIPR assay. In kind it is cell-based. Summed up:
as §2

Series [6] has as its target T1, ORAI 1/2/3. The series is described as follows: Inhibition of ORAl1/2/3 in HEK293 cells assessed as inhibition of Cd2+ influx after 10 mins by FLIPR assay in presence of thapsigargin. Type of series: cell-based. Put shortly: as §1
Another series concerns HEK293. The series is described as follows: Selectivity ratio of IC50 for ORAl1/2/3 in HEK293 cells to IC50 for human TRPV6 transfected in HEK293 cells. Type of series: cell-based.
In series [7] the target is T3, Transient receptor potential cation channel subfamily V member 6. Briefly: Inhibition of human TRPV6 transfected in HEK293 cells assessed as inhibition of Ca2+ influx after 5 mins by FLIPR assay. Type of series: cell-based. Summed up:
as §2

In series [8] the target is T1, ORAI 1/2/3. Briefly: Inhibition of ORAl1/2/3 in HEK293 cells assessed as inhibition of Ca2+ influx after 10 mins by FLIPR assay in presence of thapsigargin. Type of series: cell-based. Summed up: as §1
Series [9] is described as follows: Stability of the compound in CHCl3 by NMR analysis. Type of series: physicochemical.
In series [10] the target is T3, Transient receptor potential cation channel subfamily V member 6. Briefly: Inhibition of human TRPV6 transfected in HEK293 cells. Type of series: cell-based. Summed up: as §2
Series [11] concerns the target T2, Transient receptor potential cation channel subfamily V member 6 (Homo sapiens). Briefly: Ratio of 2-APB IC50 to compound IC50 for human TRPV6.

`c1ccc([B-]2(c3ccccc3)Oc3cccc4ccc[n+]2c34)cc1`: the inhibition result (at ORAI 1/2/3 [1]; in series [2]; in [3]; on ORAI 1/2/3 [4]) was “inactive” throughout.
On to `Cc1ccc([B-]2(c3ccccc3)[NH2+]CCO2)s1` (stereo unspecified), for which the IC50 in [5] worked out at 10 µM; on ORAI 1/2/3 [6], 25.2 µM; in series [7] it was 12.3 µM; on ORAI 1/2/3 [8] it was 30.9 µM. Moreover, the Ratio IC50 with HEK293 stood at 2.5.
Turning to `OB(O)c1ccccc1`, the inhibition result (on ORAI 1/2/3 [1]; in [2]; in series [3]; on ORAI 1/2/3 [4]) was “inactive” each time.
As for `O=C1C[NH2+][B-](c2ccccc2)(c2ccccc2)O1`, the IC50 turned out to be 30.6 µM in series [5], 11 µM at ORAI 1/2/3 [6], 12.9 µM in series [7] and 38.6 µM on ORAI 1/2/3 [8]. The Stability result in series [9] is “Stable”.
On to `c1ccc([B-]2(c3cccnc3)[NH2+]CCO2)cc1` (stereo unspecified), for which the inhibition result (at ORAI 1/2/3 [1]; in series [2]; in series [3]; on ORAI 1/2/3 [4]) was “inactive” each time.
On to `OB(O)O`, for which the inhibition entry (on ORAI 1/2/3 [1]; in series [2]; in series [3]; at ORAI 1/2/3 [4]) was “inactive” throughout.
Consider `c1ccc([B-]2(c3ccccc3)[NH2+]CCO2)cc1`, for which the IC50 in series [5] was 24.5 µM; at ORAI 1/2/3 [6] it was 11.9 µM; in [7] it was 20.7 µM; at ORAI 1/2/3 [8] it was 22.9 µM; in [10], 22 µM.
Regarding `Ic1ccc([B-]2(c3ccccc3)[NH2+]CCO2)cc1` (stereo unspecified), the IC50 was determined as 5.2 µM in [5], 7.2 µM on ORAI 1/2/3 [6], 5.4 µM in series [7] and 2.8 µM on ORAI 1/2/3 [8]. In series [11], the Ratio IC50 came out at 4.
With `O=C1O[B-](c2ccccc2)(c2ccccc2)[NH2+][C@H]1CO`, the IC50 amounted to 20.2 µM in series [5], 9.8 µM at ORAI 1/2/3 [6], 36.6 µM in [7] and 40.5 µM on ORAI 1/2/3 [8]. In [9], the Stability entry is on record as “Stable”.

For the origin of these results see ChEMBL document CHEMBL2385079, “Design, synthesis and pharmacological characterization of analogs of 2-aminoethyl diphenylborinate (2-APB), a known store-operated calcium channel blocker, for inhibition of TRPV6-mediated calcium transport” (Bioorg Med Chem, 2013).
